# Laboratory results published in ChEMBL document CHEMBL3124845, “Synthesis, neuronal activity and mechanisms of action of halogenated enaminones” (Eur J Med Chem, 2014).
# Calls of active or inactive are those of the source. No cut-off for these calls is given here.
# Legend:
# [1] = Anticonvulsant activity in Sprague-Dawley rat hippocampus CA1 pyramidal neurons assessed as suppression of EPSC amplitude at 10 uM by voltage-clamp electrophysiology in presence of GABA-B receptor antagonist CGP55845; assay type: functional, Pyramidal neuron
# Pyramidal neuron = experiment: Anticonvulsant activity in Sprague-Dawley rat hippocampus CA1 pyramidal neurons assessed as suppression of EPSC amplitude at 10 uM at -60mV holding potential measured 15 to 20 mins post compound washout by voltage-clamp electrophysiology; assay type: functional, cell-based
# Outline: (§1)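 Coronal hippocampal slices ([…]) from halothane-anaesthetised male Sprague-Dawley rats (100–150 g), submerged in carbogenated aCSF at 29–31 C, 2–3 mL/min. Blind whole-cell patch of CA1 pyramidal cells with K-gluconate pipette solution (pH 7.3); voltage clamp near rest (60 mV). EPSCs evoked by afferent stimulation; two responses 30 s apart averaged; compound at […].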
# Hippocampus [2] = experiment: Anticonvulsant activity in Sprague-Dawley rat hippocampus assessed as inhibition of population spike amplitude at 10 uM preincubated for 6 mins followed by compound washout measured after 10 mins by […]; assay type: functional
# Outline: (§2)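 Extracellular recording of population spikes in coronal hippocampal slices from male Sprague-Dawley rats (100–150 g), aCSF 29–31 C. Spike amplitude measured from the positive peak to the negative tip; readings taken in control, 6 min into compound and 10 min after washout. Concentration-response run up to […]; mean and standard error.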
# [3] = Anticonvulsant activity in Sprague-Dawley rat hippocampus CA1 pyramidal neurons assessed as suppression of EPSC amplitude at 10 uM at -60mV holding potential by voltage-clamp electrophysiology relative to control; assay type: functional, Pyramidal neuron; outline: as §1
# Hippocampus [4] = experiment: Anticonvulsant activity in Sprague-Dawley rat hippocampus assessed as inhibition of population spike amplitude at >= 100 uM preincubated for 6 mins followed by compound washout measured after 10 mins by […]; assay type: functional, tissue-based; outline: as §2
# [5] = Anticonvulsant activity in Sprague-Dawley rat hippocampus CA1 pyramidal neurons assessed as suppression of EPSC amplitude at 10 uM by voltage-clamp electrophysiology in presence of GABA transaminase inhibitor vigabatrin; assay type: functional, Pyramidal neuron
# Hippocampus [6] = experiment: Anticonvulsant activity in Sprague-Dawley rat hippocampus assessed as inhibition of population spike amplitude preincubated for 6 mins followed by compound washout measured after 10 mins by […]; assay type: functional, tissue-based; outline: as §2
# Mus musculus [7] = experiment: Anticonvulsant activity in CF1 mouse at <100 mg/kg, ip after 30 mins; assay type: functional, organism-based
# Outline: (§3)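 Male CF1 mice; compound dissolved or suspended in 30% polyethylene glycol 400, given intraperitoneally at 30, 100 and 300 mg/kg. Protection scored in maximal electroshock and subcutaneous pentylenetetrazole seizure tests, with rotorod for neurotoxicity, read at 30 min and 4 h after dosing.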
# [8] = Anticonvulsant activity in Sprague-Dawley rat hippocampus CA1 pyramidal neurons assessed as suppression of action potential firing frequency at 10 uM by voltage-clamp electrophysiology relative to control; assay type: functional, Pyramidal neuron; details: in the assay text read “current-clamp” for “voltage-clamp”
# Mus musculus [9] = experiment: Anticonvulsant activity in CF1 mouse at 100 to 300 mg/kg, ip after 30 mins; assay type: functional, organism-based; outline: as §3
SMILES,inhibition at 10 µM (Hippocampus [2]),inhibition (Hippocampus [4]),EC50 (Hippocampus [6]),also measured
CCOC(=O)C1C(=O)C=C(Nc2ccc(Br)cc2Br)CC1C (stereo not drawn),-34.7%,inactive,1900 nM,Activity [1]: 16.6%; Activity (Pyramidal neuron): Active; Activity [3]: 47.5%; Activity [5]: 3.9%; inhibition (Hippocampus [6]): Dose-dependent effect; Activity (Mus musculus [7]): Active; Activity [8]: 76.3%
CCOC(=O)C1C(=O)C=C(Nc2ccc(I)cc2I)CC1c1ccccc1 (stereo not drawn),4%,inactive,,
CCOC(=O)C1CCC(Nc2ccc(Br)cc2Br)=CC1=O (stereo not drawn),35%,inactive,,
COC(=O)C1C(=O)C=C(Nc2ccc(Br)cc2Br)CC1c1ccccc1 (stereo not drawn),-72.2%,inactive,2100 nM,Activity [1]: 16.6%; Activity (Pyramidal neuron): Active; Activity [3]: 31.2%; Activity [5]: 40%; inhibition (Hippocampus [6]): Dose-dependent effect; Activity (Mus musculus [7]): Active; Activity [8]: 39.2%
COC(=O)C1C(=O)C=C(Nc2ccc(Br)cc2Br)CC1C (stereo not drawn),-25%,inactive,,Activity (Mus musculus [9]): Active
CCOC(=O)C1C(=O)C=C(Nc2ccc(Cl)cc2Cl)CC1C (stereo not drawn),-24.6%,inactive,10000 nM,
O=C1C=C(Nc2ccc(Br)cc2Br)CCC1,-23.7%,inactive,,
COC(=O)C1C(=O)C=C(Nc2ccc(I)cc2I)CC1c1ccccc1 (stereo not drawn),8.5%,inactive,,
CC1(C)CCC(Nc2ccc(Br)cc2Br)=CC1=O,-18.2%,inactive,,
CC1CC(=O)C=C(Nc2ccc(Br)cc2Br)C1 (stereo not drawn),8%,inactive,,
